Legend:
[1] = In vivo oral gavage study, blood; set-up: species or system New Zealand White rabbits; settings: male rabbits, 60 g HED
Summary of the method: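 Male adult New Zealand White rabbits (3.0 ± 0.3 kg) on high-fibre diet, fasted ~16 h, stratified by body weight, n=6/group. Free or pea-protein-nanoparticle-encapsulated test compound was given by oral gavage at 60 g per 70 kg adult HED, scaled by rabbit body-surface-area factors to an individual per-kg dose. Marginal ear vein blood was sampled pre-dose to 24 h (11 time-points); BHB was measured by assay kit.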

rats = settings: 14 to 21 g/kg bw/day; cited from earlier work

## C[C@@H](O)CC(=O)OCC(O)CO (stereo partly drawn) [KM, (R)-3-hydroxybutyrate monoglyceride]
[1]
  [BHB]max: 1.33 mmol/L
[1]; blood BHB
  MRT: 6.60 h
  Tmax: 0.75 h
rats
  systemic toxicity in vivo: no systemic toxicity

From PMC12744579 (Nanotechnology, Science and Applications, 2025)
